{"data": "Results collected from several papers", "target": "Protein kinase C alpha type (PRKCA, Homo sapiens, UniProt P17252)", "note": "Lines come from different studies, so protocols differ."}
{"SMILES": "CCCOc1ccc(OC)c(F)c1C(=O)c1ccc(C(=O)N[C@@H]2CNC[C@H]2NC(=O)c2ccc3[nH]ncc3c2)cc1", "assay": "enzyme activity, inhibitor", "setting": "10 µM", "endpoint": "remaining activity", "result": "92%"}
{"SMILES": "FC(F)c1nc2ccccc2n1-c1nc(N2CCOCC2)nc(N2CCOCC2)n1", "assay": "enzyme activity, inhibitor", "setting": "10 µM", "endpoint": "remaining activity", "result": "86%"}
{"SMILES": "Cc1cnc(NC2CCOCC2)nc1-n1cnc(C(=O)NC(CN)c2cc(F)cc(Cl)c2)c1 (stereo not shown)", "assay": "enzyme activity, inhibitor, radiometric", "setting": "1 µM", "endpoint": "remaining activity", "result": "100%"}
{"SMILES": "Cc1sc(C(=O)NC2COC2)cc1-n1cc(NC(=O)Nc2c(F)cccc2Cl)cn1", "assay": "enzyme activity, inhibitor", "setting": "10 µM", "endpoint": "remaining activity", "result": "95.9%"}
{"SMILES": "CCN(CC)CCNC(=O)c1c(C)[nH]c(/C=C2\\C(=O)Nc3ccc(F)cc32)c1C", "assay": "enzyme activity, inhibitor", "setting": "1 µM", "endpoint": "remaining activity", "result": "102%"}
{"SMILES": "COc1cc(Cl)c(C(=O)N[C@@H](CN[C@H]2CC[C@@H](N)CC2)Cc2ccc(C#N)cc2)cc1-c1ccc(CN[C@H](C)c2ccc(C)cc2)o1", "assay": "enzyme activity, inhibitor", "setting": "1 µM", "endpoint": "remaining activity", "result": "97%"}
{"SMILES": "CCN(CC)CCNC(=O)c1c(C)[nH]c(/C=C2\\C(=O)Nc3ccc(F)cc32)c1C", "assay": "enzyme activity, inhibitor", "setting": "10 µM", "endpoint": "inhibition", "result": "11%"}
{"SMILES": "CC(C)(C)c1nc(-c2cccc(NS(=O)(=O)c3c(F)cccc3F)c2F)c(-c2ccnc(N)n2)s1", "assay": "enzyme activity, inhibitor, radiometric", "setting": "1 µM", "endpoint": "remaining activity", "result": "100%"}
{"SMILES": "CC(C)c1ccc(NC(=O)c2cccs2)c(-c2nc3ccccc3[nH]c2=O)c1", "assay": "enzyme activity, inhibitor", "setting": "1 µM", "endpoint": "activity vs control", "result": "100%"}
{"SMILES": "CC(C)(O)[C@H]1CC[C@H](Nc2ccc3ncc(-c4cccc(C(F)(F)F)c4)n3n2)CC1", "assay": "enzyme activity, inhibitor", "setting": "1 µM", "endpoint": "remaining activity", "result": "69.5%"}
{"SMILES": "COc1cc(Nc2cnc(C#N)c(O[C@H](C)CN(C)C)n2)ncc1-c1cnn(C)c1", "assay": "enzyme activity, inhibitor, radiometric", "setting": "10 µM", "endpoint": "remaining activity", "result": "102%"}
{"SMILES": "CC/C(=N\\NC(=O)NCc1cccc(O)c1)c1ccc(O)c(C)c1O", "assay": "enzyme activity, inhibitor", "setting": "0.1 µM", "endpoint": "inhibition", "result": "2.6%"}
{"SMILES": "O=C(Nc1cnn(-c2csc(C(=O)NC3COC3)c2)c1)Nc1c(F)cccc1Cl", "assay": "enzyme activity, inhibitor", "setting": "5 µM", "endpoint": "remaining activity", "result": "90.7%"}
{"SMILES": "CN1CC(Oc2cnc(C#N)cc2-c2ccn3nc(NC(=O)C4CC4)cc3c2)C1", "assay": "enzyme activity, inhibitor", "setting": "1 µM", "endpoint": "inhibition", "result": "2%"}
{"SMILES": "COc1cc2ncnc(Nc3ccc(Oc4ccccc4)cc3C)c2cc1OC", "assay": "enzyme activity, inhibitor", "setting": "1 µM", "endpoint": "inhibition", "result": "6%"}
{"SMILES": "Cc1[nH]c(/C=C2\\C(=O)Nc3ccc(F)cc32)c(C)c1C(=O)N[C@H]1CCN(C(=O)N(C)C)C1", "assay": "enzyme activity, inhibitor", "setting": "0.1 µM", "endpoint": "remaining activity", "result": "108%"}
{"SMILES": "O=C1Nc2ccc(Cl)cc2C1=Cc1cc(Cl)c(O)c(Cl)c1", "assay": "cell-free assay", "setting": "0.5 µM", "endpoint": "remaining signal", "result": "105%"}
{"SMILES": "O=C(CSc1nc2nccnc2c(=O)n1CCc1ccccc1)Nc1nccs1", "assay": "enzyme activity, inhibitor", "setting": "10 µM", "endpoint": "inhibition", "result": "15%"}
{"SMILES": "CNC(=O)c1cc(Oc2ccc(NC(=O)Nc3ccc(Cl)c(C(F)(F)F)c3)cc2)ccn1", "assay": "cell-free assay", "setting": "0.5 µM", "endpoint": "remaining signal", "result": "96.8%"}
{"SMILES": "FC(F)(F)Oc1cccc(-c2cnc3ccc(-c4ccncc4)nn23)c1", "assay": "enzyme activity, inhibitor, radiometric", "setting": "5 µM", "endpoint": "activity vs control", "result": "91%"}
{"SMILES": "N#CCCc1ccc2c(c1)-c1[nH]c3ccc([N+](=O)[O-])cc3c1CC(=O)N2", "assay": "cell-free assay", "setting": "0.5 µM", "endpoint": "remaining signal", "result": "80.9%"}
{"SMILES": "CN(c1ncccc1CNc1nc(Nc2ccc3c(c2)CC(=O)N3)ncc1C(F)(F)F)S(C)(=O)=O", "assay": "enzyme activity, inhibitor", "setting": "1 µM", "endpoint": "inhibition", "result": "28.4%"}
